The source made the active and inactive calls.
How the values were obtained:
[1] = molecular target: T1, Probable carboxylesterase 12 (Arabidopsis thaliana) (UniProt Q9SMN0); assay: Binding affinity to CXE12 in Arabidopsis thaliana leaf extracts at 4 to 20 uM after 1 hr using SDS-PAGE followed by nanoLC-ESI-MS/MS analysis
T1 sequence (whole entry): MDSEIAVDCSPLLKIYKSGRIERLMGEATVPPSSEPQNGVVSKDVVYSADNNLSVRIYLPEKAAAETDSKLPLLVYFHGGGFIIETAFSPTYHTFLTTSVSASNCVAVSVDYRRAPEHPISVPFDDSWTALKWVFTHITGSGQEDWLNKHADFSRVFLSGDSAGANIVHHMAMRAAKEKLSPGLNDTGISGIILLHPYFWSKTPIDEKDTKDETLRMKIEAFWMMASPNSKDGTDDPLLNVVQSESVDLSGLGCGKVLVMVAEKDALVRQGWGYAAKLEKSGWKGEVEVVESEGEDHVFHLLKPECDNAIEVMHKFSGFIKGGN

[2] = test system: Arabidopsis thaliana; assay: Binding affinity to POPL in Arabidopsis thaliana leaf extracts at 4 to 20 uM after 1 hr using SDS-PAGE followed by nanoLC-ESI-MS/MS analysis
[3] = molecular target: T2, Serine carboxypeptidase-like 48 (Arabidopsis thaliana) (UniProt Q56WF8); assay: Binding affinity to SCPL48 in Arabidopsis thaliana leaf extracts at 4 to 20 uM after 1 hr using SDS-PAGE followed by nanoLC-ESI-MS/MS analysis
T2 sequence (whole entry): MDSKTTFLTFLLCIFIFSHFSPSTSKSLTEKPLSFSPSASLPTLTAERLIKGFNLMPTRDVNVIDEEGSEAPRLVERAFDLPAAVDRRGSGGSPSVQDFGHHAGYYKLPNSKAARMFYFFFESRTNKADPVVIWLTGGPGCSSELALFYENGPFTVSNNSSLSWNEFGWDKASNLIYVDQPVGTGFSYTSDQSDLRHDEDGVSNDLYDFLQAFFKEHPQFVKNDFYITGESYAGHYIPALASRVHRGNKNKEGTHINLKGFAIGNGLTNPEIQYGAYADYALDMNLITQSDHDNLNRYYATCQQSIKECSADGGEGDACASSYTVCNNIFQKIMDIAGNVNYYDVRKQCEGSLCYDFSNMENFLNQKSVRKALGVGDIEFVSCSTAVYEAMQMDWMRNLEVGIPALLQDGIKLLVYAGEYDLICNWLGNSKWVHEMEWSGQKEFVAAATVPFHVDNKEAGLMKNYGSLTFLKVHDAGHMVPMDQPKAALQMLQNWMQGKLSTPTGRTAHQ

[4] = molecular target: T3, Probable carboxylesterase 7 (Arabidopsis thaliana) (UniProt Q9ZQ91); assay: Binding affinity to CXE7 in Arabidopsis thaliana leaf extracts at 4 to 20 uM after 1 hr using SDS-PAGE followed by nanoLC-ESI-MS/MS analysis
T3 sequence (whole entry): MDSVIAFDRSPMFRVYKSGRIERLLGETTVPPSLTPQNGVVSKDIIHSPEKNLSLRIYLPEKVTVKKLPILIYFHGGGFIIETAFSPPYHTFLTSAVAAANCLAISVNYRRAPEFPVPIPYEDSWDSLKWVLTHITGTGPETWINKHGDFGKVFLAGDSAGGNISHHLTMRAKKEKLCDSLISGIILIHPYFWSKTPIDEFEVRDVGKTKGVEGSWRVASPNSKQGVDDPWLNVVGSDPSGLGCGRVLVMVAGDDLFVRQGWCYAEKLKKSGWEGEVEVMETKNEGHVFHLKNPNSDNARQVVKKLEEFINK

[5] = molecular target: T1, Probable carboxylesterase 12 (Arabidopsis thaliana); assay: Binding affinity to Arabidopsis thaliana CXE12 overexpressed in agroin filtreated Nicotiana benthamiana leaf extracts pre-incubated with 100 uM paraoxon for 30 mins at 2 uM after 1 hr using SDS-PAGE followed by nanoLC-ESI-MS/MS analysis
In short: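 CXE12 cDNA in binary vector, Agrobacterium GV3101 pMP90, co-infiltrated with p19 silencing-suppressor strain into 4-week-old N. benthamiana leaves (p19 alone as control). Leaf extracts preincubated 30 min with 100 µM paraoxon or DMSO, then labeled 1 h with 2 µM probe. Reactions stopped in gel loading buffer, proteins resolved on gels, fluorescence scanning.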

[6] = molecular target: T1, Probable carboxylesterase 12 (Arabidopsis thaliana); assay: Binding affinity to CXE12 in Arabidopsis thaliana leaf extracts pre-incubated with 100 uM paraoxon for 30 mins at 5 uM after 1 hr using SDS-PAGE followed by nanoLC-ESI-MS/MS analysis
In short: (§1)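 Extract from 2 g frozen leaves of 4-week-old A. thaliana Col-0, ground, taken up in water, cleared 5 min at 16,000×g. Labeled with 5 µM probe, biotinylated targets pulled down on avidin beads, run on 1D SDS–PAGE and fluorescence-scanned. Bands excised, digested in-gel, and analysed by nanoLC-ESI-MS/MS on LTQ Velos (C18, 5–40% acetonitrile over 90 min, 300 nL/min, positive mode, m/z 400–1600).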

[7] = test system: Arabidopsis thaliana; assay: Binding affinity to POPL in Arabidopsis thaliana leaf extracts pre-incubated with 100 uM paraoxon for 30 mins at 5 uM after 1 hr using SDS-PAGE followed by nanoLC-ESI-MS/MS analysis; in short: as §1
[8] = molecular target: T2, Serine carboxypeptidase-like 48 (Arabidopsis thaliana); assay: Binding affinity to SCPL48 in Arabidopsis thaliana leaf extracts pre-incubated with 100 uM paraoxon for 30 mins at 5 uM after 1 hr using SDS-PAGE followed by nanoLC-ESI-MS/MS analysis; in short: as §1
[9] = molecular target: T3, Probable carboxylesterase 7 (Arabidopsis thaliana); assay: Binding affinity to CXE7 in Arabidopsis thaliana leaf extracts pre-incubated with 100 uM paraoxon for 30 mins at 5 uM after 1 hr using SDS-PAGE followed by nanoLC-ESI-MS/MS analysis; in short: as §1

Measured: Activity

C#CCNC(=O)OCCOCCOCCOCCP(=O)(OCC)Oc1ccc([N+](=O)[O-])cc1 (centres undefined)
active: [1] | [2] | [3] | [4]

CCOP(=O)(CCOCCOCCOCCOC(=O)NCc1cn(CCCCCNC(=O)CCC(=O)N[C@@H](CCCCNC(=O)CCCCC[C@@H]2SC[C@@H]3NC(=O)N[C@@H]32)C(=O)NCCCCCNC(=O)c2ccc(-c3c4ccc(=[N+](C)C)cc-4oc4cc(N(C)C)ccc34)c(C(=O)[O-])c2)nn1)Oc1ccc([N+](=O)[O-])cc1 (some centres undefined)
active: [5] | [6] | [7] | [8] | [9]

— ChEMBL document CHEMBL1932920
